This note sets out measurements from ChEMBL document CHEMBL2401666, “Structure-based design of novel HCV NS5B thumb pocket 2 allosteric inhibitors with submicromolar gt1 replicon potency: discovery of a quinazolinone chemotype” (Bioorg Med Chem Lett, 2013).

The half-life is how long it takes for the measured level to halve. A low value points to rapid decline. As a reminder, the logD is lipophilicity at a set pH, counting ionised and neutral species. A lower logD goes with lower lipophilicity.

Data set [1] in a line: Permeability across apical to basolateral side in human Caco2 cells at 10 uM. The data set is classed as ADME, cell-based. The conditions noted are these: Caco-2, read-out: permeability. The procedure, abridged: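 Caco-2 monolayer, apical-to-basolateral transport at 10 µM across a pH 6.8–7.4 gradient; apparent permeability in cm/s ×10^-6.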
(Caco-2 cells form a polarised layer with tight junctions and transporters.)

Data set [2] is described as follows: Half life in rat liver microsomes at 2 uM. The data set is classed as ADME, Microsome. (Liver microsomes are vesicles of endoplasmic reticulum, rich in cytochrome P450 enzymes.)
Data set [3] is described as follows: Half life in human liver microsomes at 2 uM. The data set is classed as ADME, Microsome.
The nature of data set [4]: Lipophilicity, log D of the compound at pH 7.4. It is filed as physicochemical. The settings on record: buffer.

Regarding `O=c1ncn(Cc2c(F)cc(F)cc2F)c2ccc(Oc3ncccc3C(F)(F)F)cc12`, in data set [1], the Papp A→B at 10 µM came out at 12 ×10⁻⁶ cm/s. Further, the half-life at 2 µM worked out at 0.633 h in data set [2] and 2.05 h in data set [3]. This molecule showed a logD in data set [4] of 3.3.

On to `COc1ccc2c(c1)c(=O)ncn2Cc1ccc(F)cc1F`, for which, in data set [4], the logD is 1.8.

For the molecule `O=c1nc[nH]c2ccc(Oc3ncccc3C(F)(F)F)cc12`, the logD in data set [4] was 2.5.

`O=c1ncn(Cc2c(F)cc(F)cc2F)c2ccc(Oc3cccnc3C(F)(F)F)cc12`: the Papp A→B at 10 µM in data set [1] turned out to be 11 ×10⁻⁶ cm/s. Moreover, the half-life at 2 µM in data set [2] was 0.367 h; in data set [3], over 5 h. Besides, the logD in data set [4] came out at 2.9.

In the case of `O=c1ncn(Cc2c(F)cc(F)cc2F)c2ccc(Oc3ccccc3)cc12`, the logD in data set [4] was 3.2.

For `COc1ccnc(Oc2ccc3c(c2)c(=O)ncn3Cc2ccc(F)cc2F)c1C(F)(F)F`, in data set [1], the Papp A→B at 10 µM stood at 11 ×10⁻⁶ cm/s. The values for the half-life at 2 µM in data set [2] and in data set [3] were 0.433 h and 1.33 h, respectively. In data set [4], this molecule returned a log distribution coefficient (logD) of 3.5.

With `Cc1ccc(Cn2cnc(=O)c3cc(Oc4ncccc4C(F)(F)F)ccc32)c(F)c1`, in data set [1], the Papp A→B at 10 µM was 8.4 ×10⁻⁶ cm/s. Besides, the half-life at 2 µM in data set [2] is 0.25 h; in data set [3] it was 0.75 h. The molecule also gave a log distribution coefficient (logD) in data set [4] of 3.8.

Turning to `O=c1ncn(Cc2ccc(Br)cc2F)c2ccc(Oc3ncccc3C(F)(F)F)cc12`, in data set [1], the Papp A→B at 10 µM was 7.1 ×10⁻⁶ cm/s. Also, the half-life at 2 µM came to 1 h in data set [2] and 1.55 h in data set [3].

Regarding `O=c1ncn(Cc2ccc(F)cc2F)c2ccc(Oc3ncccc3C(F)(F)F)cc12`, the Papp A→B at 10 µM in data set [1] was found to be 13 ×10⁻⁶ cm/s. For the same molecule, the half-life at 2 µM was determined as 0.517 h in data set [2] and 1.83 h in data set [3].

`CC(C)N(c1ccc(Oc2ccccc2C(F)(F)F)cc1C(=O)O)C(=O)[C@H]1CC[C@H](C)CC1`: the Papp A→B at 10 µM in data set [1] was 17 ×10⁻⁶ cm/s. Besides, the half-life at 2 µM in data set [2] turned out to be 1.53 h; in data set [3], 1.98 h.

As for `O=c1ncn(Cc2c(F)cc(F)cc2F)c2ccc(Oc3cnccc3C(F)(F)F)cc12`, the logD in data set [4] was determined as 3.

Turning to `CC(C)N(c1ccc(Oc2ncccc2C(F)(F)F)cc1C(=O)O)C(=O)[C@H]1CC[C@H](C)CC1`, the Papp A→B at 10 µM in data set [1] is 19 ×10⁻⁶ cm/s. In addition, the half-life at 2 µM in data set [2] was 1 h; in data set [3], 1.15 h.

Regarding `O=c1ncn(Cc2ccc(F)cc2F)c2cc(F)c(Oc3ncccc3C(F)(F)F)cc12`, the pH-dependent lipophilicity (logD) in data set [4] was 3.9.

In data set [4], `O=c1ncn(Cc2ccc(F)cc2F)c2ccc(Oc3ccncc3C(F)(F)F)cc12` returned a logD of 3.

Take `O=c1ncn(CC2CCCC2)c2ccc(Oc3ncccc3C(F)(F)F)cc12`: the log distribution coefficient (logD) in data set [4] was 3.3.

`COc1ccnc(Oc2ccc3c(c2)c(=O)ncn3Cc2c(F)cc(F)cc2F)c1C(F)(F)F`: in data set [1], the Papp A→B at 10 µM came out at 7.9 ×10⁻⁶ cm/s. Besides, the half-life at 2 µM in data set [2] came to 0.25 h; in data set [3], 1.4 h. In data set [4], this molecule registered a logD of 3.3.

As to `O=c1ncn(Cc2c(F)cc(F)cc2F)c2ccc(Oc3ccccc3C(F)(F)F)cc12`, the logD in data set [4] is 4.2.

In data set [4], `Cc1ccc(Cn2cnc(=O)c3cc(Oc4ncccc4C(F)(F)F)ccc32)cc1` came in with a logD of 3.7.
